Source: ChEMBL document CHEMBL5724801, “EUbOPEN Chemogenomics Library - Multiplex” (2024)
Several values for one entry are separate records, joined by “and”; a condition that tells them apart may be missing. Equal entries are not always repeated.

Tested on: HEK-293T
Test: Multiplex assay against HEK293T
Format: toxicity, cell-based
Settings: human
Procedure, shortened: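 Tubulin, mitochondrial-mass and membrane-permeability phenotypes are per cents of healthy-nucleus cells. Cells were gated by CellPathfinder machine learning into Hoechst high-intensity objects or normal cells, normal cells into healthy, pyknosed or fragmented nuclei, and pyknosed cells into mitotic or apoptotic. Before that, live cells stained at seeding with Hoechst33342, BioTracker Green Microtubule Cytoskeleton Dye, MitoTracker Red and Annexin V Alexa Fluor 680 were imaged on a CQ1 microscope at 37°C and 5% CO2 after compound addition.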

[1] = 12 h, 1 µM, compound concentration 1 uM
[2] = 12 h, 10 µM, compound concentration 10 uM
[3] = 24 h, 1 µM, compound concentration 1 uM
[4] = 24 h, 10 µM, compound concentration 10 uM
[5] = 48 h, 1 µM, compound concentration 1 uM
[6] = 48 h, 10 µM, compound concentration 10 uM

## CC(C)C[C@H](CO)Nc1nc(S[C@@H](C)c2ccccc2)nc2nc(N)sc12 [AZD-8797]
[1]
  Population Apoptotic (%): 39% and 46%
  Population Fragmented Nuclei (%): 2% and 8%
  Population Healthy Nuclei (%): 81% and 72%
  Population Hoechst High Intensity Objects (%): 4% and 7%
  Population Membrane Permeable-Phenotype (%): 0%
  Population Mitochondria Different-Phenotype (%): 44% and 57%
  Population Mitotic Cells (%): 60% and 53%
  Population Normal (%): 95% and 92%
  Population Pyknosed Nuclei (%): 15% and 18%
  Population Tubulin-Different-Phenotype (%): 27% and 22%
  Total Cell Count: 326 and 356
[2]
  Population Apoptotic (%): 65% and 67%
  Population Fragmented Nuclei (%): 9% and 6%
  Population Healthy Nuclei (%): 71% and 75%
  Population Hoechst High Intensity Objects (%): 10%
  Population Membrane Permeable-Phenotype (%): 0%
  Population Mitochondria Different-Phenotype (%): 70% and 75%
  Population Mitotic Cells (%): 34% and 32%
  Population Normal (%): 89%
  Population Pyknosed Nuclei (%): 18%
  Population Tubulin-Different-Phenotype (%): 56% and 39%
  Total Cell Count: 279 and 345
[3]
  Population Apoptotic (%): 37% and 45%
  Population Fragmented Nuclei (%): 7%
  Population Healthy Nuclei (%): 76% and 81%
  Population Hoechst High Intensity Objects (%): 3% and 5%
  Population Membrane Permeable-Phenotype (%): 0%
  Population Mitochondria Different-Phenotype (%): 25% and 42%
  Population Mitotic Cells (%): 62% and 54%
  Population Normal (%): 97% and 94%
  Population Pyknosed Nuclei (%): 15% and 11%
  Population Tubulin-Different-Phenotype (%): 16% and 14%
  Total Cell Count: 400 and 421
[4]
  Population Apoptotic (%): 54% and 51%
  Population Fragmented Nuclei (%): 8% and 9%
  Population Healthy Nuclei (%): 73% and 77%
  Population Hoechst High Intensity Objects (%): 9% and 8%
  Population Membrane Permeable-Phenotype (%): 0%
  Population Mitochondria Different-Phenotype (%): 64% and 71%
  Population Mitotic Cells (%): 45% and 48%
  Population Normal (%): 90% and 91%
  Population Pyknosed Nuclei (%): 17% and 12%
  Population Tubulin-Different-Phenotype (%): 39% and 36%
  Total Cell Count: 346 and 393
[5]
  Population Apoptotic (%): 43% and 24%
  Population Fragmented Nuclei (%): 15% and 12%
  Population Healthy Nuclei (%): 78% and 79%
  Population Hoechst High Intensity Objects (%): 1% and 3%
  Population Membrane Permeable-Phenotype (%): 0% and 1%
  Population Mitochondria Different-Phenotype (%): 16% and 24%
  Population Mitotic Cells (%): 56% and 75%
  Population Normal (%): 98% and 96%
  Population Pyknosed Nuclei (%): 6% and 8%
  Population Tubulin-Different-Phenotype (%): 10% and 13%
  Total Cell Count: 663 and 681
[6]
  Population Apoptotic (%): 60% and 52%
  Population Fragmented Nuclei (%): 16% and 15%
  Population Healthy Nuclei (%): 72% and 75%
  Population Hoechst High Intensity Objects (%): 7% and 6%
  Population Membrane Permeable-Phenotype (%): 0%
  Population Mitochondria Different-Phenotype (%): 57% and 52%
  Population Mitotic Cells (%): 39% and 47%
  Population Normal (%): 92% and 93%
  Population Pyknosed Nuclei (%): 11% and 8%
  Population Tubulin-Different-Phenotype (%): 28% and 21%
  Total Cell Count: 416 and 530

## CN1[C@@H](CC(=O)c2ccccc2)CCC[C@H]1C[C@H](O)c1ccccc1.Cl [LOBELINE HYDROCHLORIDE]
[1]
  Population Apoptotic (%): 5.84% and 10.26%
  Population Fragmented Nuclei (%): 1.05% and 2.84%
  Population Hoechst High Intensity Objects (%): 0.52% and 0%
  Population Membrane Permeable-Phenotype (%): 0%
  Population Mitochondria Different-Phenotype (%): 33.04% and 30%
  Population Mitotic Cells (%): 94.16% and 89.74%
  Population Normal (%): 99.48% and 100%
  Population Pyknosed Nuclei (%): 40.31% and 82.98%
  Total Cell Count: 384 and 141
[2]
  Population Apoptotic (%): 13.08% and 13.61%
  Population Fragmented Nuclei (%): 4.88% and 1.1%
  Population Healthy Nuclei (%): 49.83% and 17.68%
  Population Hoechst High Intensity Objects (%): 0% and 0.55%
  Population Membrane Permeable-Phenotype (%): 0.7% and 0%
  Population Mitochondria Different-Phenotype (%): 17.48% and 37.5%
  Population Mitotic Cells (%): 86.92% and 86.39%
  Population Normal (%): 100% and 99.45%
  Population Pyknosed Nuclei (%): 45.3% and 81.22%
  Total Cell Count: 287 and 182
[3]
  Population Apoptotic (%): 12.24% and 13.68%
  Population Fragmented Nuclei (%): 2.04% and 2.68%
  Population Healthy Nuclei (%): 74.92% and 33.56%
  Population Hoechst High Intensity Objects (%): 0%
  Population Membrane Permeable-Phenotype (%): 1.67% and 0%
  Population Mitochondria Different-Phenotype (%): 11.3% and 14%
  Population Mitotic Cells (%): 87.76% and 86.32%
  Population Normal (%): 100%
  Population Pyknosed Nuclei (%): 23.04% and 63.76%
  Population Tubulin-Different-Phenotype (%): 10.46% and 6%
[4]
  Population Apoptotic (%): 16.35% and 24.8%
  Population Fragmented Nuclei (%): 2.39% and 1.53%
  Population Healthy Nuclei (%): 69.95% and 34.69%
  Population Hoechst High Intensity Objects (%): 0%
  Population Membrane Permeable-Phenotype (%): 1.52% and 1.47%
  Population Mitochondria Different-Phenotype (%): 18.63% and 22.06%
  Population Mitotic Cells (%): 83.65% and 75.2%
  Population Normal (%): 100%
  Population Pyknosed Nuclei (%): 27.66% and 63.78%
  Population Tubulin-Different-Phenotype (%): 12.55% and 11.76%
  Total Cell Count: 376 and 196
[5]
  Population Apoptotic (%): 7.27% and 13.92%
  Population Fragmented Nuclei (%): 2.75% and 1.71%
  Population Healthy Nuclei (%): 84.62% and 53.14%
  Population Hoechst High Intensity Objects (%): 0%
  Population Membrane Permeable-Phenotype (%): 5.33% and 1.08%
  Population Mitochondria Different-Phenotype (%): 11.75% and 19.35%
  Population Mitotic Cells (%): 92.73% and 86.08%
  Population Normal (%): 100%
[6]
  Population Fragmented Nuclei (%): 2.84% and 1.89%
  Population Healthy Nuclei (%): 86.48% and 58.49%
  Population Hoechst High Intensity Objects (%): 0% and 0.75%
  Population Membrane Permeable-Phenotype (%): 2.5% and 0%
  Population Mitochondria Different-Phenotype (%): 30.22% and 37.42%
  Population Mitotic Cells (%): 94.68% and 75.24%
  Population Normal (%): 100% and 99.25%
